One series deals with CCRF-CEM. Nature of the series: Cytotoxicity against human CCRF-CEM cells assessed as growth inhibition. Particulars: read-out: ID50 (the source's name). It counts as functional.
Series [1] can be described thus: Cytotoxicity against RBL cells assessed as growth inhibition. It counts as functional. The conditions noted are these: Rattus norvegicus, read-out: ID50 (the source's name).
For the next series, the system named is Mus musculus. Briefly: Toxicity in mouse allografted with mouse L1210 cells at 15 to 525 mg/kg, ip qd administered every 3 days for 7 days. Type of series: organism-based. More on the design: dose 15-525 mg/kg, route intraperitoneal. Particulars: in vivo. In a few lines:
(§1)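 Mice inoculated ip with 10^5 L1210 cells on day 0. Test agents injected ip in 10% Tween 80 on days 1, 4 and 7; doses 15 to 525 mg/kg. Positive control given as disodium salt in aqueous solution. Test groups of 5, control groups of 10-15. Median survival scored; %ILS = 100 × (T − C)/C.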

Series [2] has as its system L1210. Nature of the series: Antitumor activity against mouse L1210 cells allografted in mouse assessed as increase in life span at 15 to 525 mg/kg, ip qd administered every 3 days for 7 days. It counts as functional, organism-based. The method, boiled down:
as §1

Another series relates to Plasma. Nature of the series: Drug level in mouse plasma treated with methotrexate bis(benzylamide) at 100 mg/kg, ip measured after 6 to 24 hrs by TLC analysis. It counts as ADME, organism-based. Set-up: dose 100 mg/kg, route intraperitoneal. The conditions noted are these: in vivo. In a few lines: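 Normal mice received a single ip dose of 100 mg/kg in 10% Tween 80. One animal was killed at 6 h and one at 24 h. Blood was taken by ocular puncture with a heparinized syringe and the red cells spun down. Plasma 0.2 mL was cooled on ice and diluted with methanol 0.4 mL to precipitate protein, then centrifuged. Analysed by cellulose TLC developed in 0.5 M phosphate buffer pH 7.4.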

Series [3] relates to Serum. Nature of the series: Drug level in rat whole serum treated with methotrexate di-n-butyl ester measured after 1 hr by TLC analysis. Type of series: ADME, cell-free. The method, boiled down: (§2)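 Fresh rat serum 0.9 mL plus compound 0.006 g in 0.1 mL Me2SO, incubated at 37 °C with gentle shaking for up to 24 h. Cooled on ice, diluted 1.5-fold with methanol to precipitate protein, centrifuged. Supernatant run on fluorescent cellulose TLC developed with 0.5 M phosphate buffer pH 7.4 to detect parent compound and metabolites.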

In series [4] the test system is Serum. Briefly: Prodrug conversion in rat whole serum assessed as formation of methotrexate at 0.006 g measured up to 24 hrs by TLC analysis. It counts as ADME. In a few lines:
as §2

The test system of series [5] is L1210. Nature of the series: Antitumor activity against mouse L1210 cells allografted in mouse assessed as increase in life span at 525 mg/kg, ip qd administered every 3 days for 7 days relative to control. Type of series: functional. Particulars: route intraperitoneal. In a few lines:
(§3)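 L1210 cells (10^5) implanted ip in mice on day 0. Compounds given ip in 10% Tween 80 on days 1, 4 and 7, at doses from 15 to 525 mg/kg. Methotrexate was given as the disodium salt in aqueous solution. Groups had 5 treated and 10-15 control animals. %ILS = 100 × (T − C)/C, where T and C are median survival days of treated and control mice.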

Series [6] concerns L1210. Briefly: Antitumor activity against mouse L1210 cells allografted in mouse assessed as increase in life span at 225 mg/kg, ip qd administered every 3 days for 7 days relative to control. It counts as functional. Particulars: route intraperitoneal. In a few lines: as §3
Series [7] relates to L1210. Nature of the series: Antitumor activity against mouse L1210 cells allografted in mouse assessed as median survival time at 350 mg/kg, ip qd administered every 3 days for 7 days. It counts as functional. Particulars: route intraperitoneal. In a few lines:
(§4)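 Mice were inoculated ip with 10^5 L1210 leukemia cells on day 0. Dosing was ip on days 1, 4 and 7 in 10% Tween 80, with the methotrexate disodium salt in water, over 15–525 mg/kg. Survival was recorded in days as the range and median per group, with 5 treated and 10-15 untreated controls.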

In series [8] the target is Dihydrofolate reductase (Lactobacillus casei) (UniProt P00381). Briefly: Inhibition of methotrexate-resistant Lactobacillus casei ATCC 7469 dihydrofolate reductase. The conditions noted are these: Lacticaseibacillus casei.
Series [9] deals with L1210. Briefly: Antitumor activity against mouse L1210 cells allografted in mouse assessed as median survival time at 150 mg/kg, ip qd administered every 3 days for 7 days. Type of series: functional. The conditions noted are these: route intraperitoneal. The method, boiled down: as §4
The subject of series [10] is L1210. Briefly: Antitumor activity against mouse L1210 cells allografted in mouse assessed as increase in life span at 150 mg/kg, ip qd administered every 3 days for 7 days relative to control. Type of series: functional. Particulars: route intraperitoneal. The method, boiled down: as §3
In series [11] the test system is L1210. Briefly: Antitumor activity against mouse L1210 cells allografted in mouse assessed as median survival time at 225 mg/kg, ip qd administered every 3 days for 7 days. Particulars: route intraperitoneal. Type of series: functional. In a few lines: as §4
Series [12] concerns L1210. Nature of the series: Antitumor activity against mouse L1210 cells allografted in mouse assessed as median survival time at 525 mg/kg, ip qd administered every 3 days for 7 days. Type of series: functional. Particulars: route intraperitoneal. The method, boiled down: as §4
The subject of series [13] is L1210. Briefly: Antitumor activity against mouse L1210 cells allografted in mouse assessed as increase in life span at 350 mg/kg, ip qd administered every 3 days for 7 days relative to control. It counts as functional. The conditions noted are these: route intraperitoneal. The method, boiled down: as §3
For series [14], the system named is L1210. Briefly: Antitumor activity against mouse L1210 cells allografted in mouse assessed as increase in life span at 0.18 mg/kg, sc administered daily up to death started on day 5 post tumor implantation relative to control. The conditions noted are these: 120 h, route subcutaneous. It counts as functional.
For series [15], the system named is L1210. Briefly: Antitumor activity against mouse L1210 cells allografted in mouse assessed as median survival time at 25 mg/kg, ip qd administered every 3 days for 7 days. Type of series: functional. Particulars: route intraperitoneal. In a few lines: as §4
For series [16], the system named is L1210. Nature of the series: Antitumor activity against mouse L1210 cells allografted in mouse assessed as median survival time at 15 mg/kg, ip qd administered every 3 days for 7 days. It counts as functional. Particulars: route intraperitoneal. The method, boiled down: as §4
Series [17] has as its system L1210. Nature of the series: Antitumor activity against mouse L1210 cells allografted in mouse assessed as increase in life span at 15 mg/kg, ip qd administered every 3 days for 7 days relative to control. It counts as functional. Particulars: route intraperitoneal. The method, boiled down:
as §3

Series [18] concerns L1210. Briefly: Antitumor activity against mouse L1210 cells allografted in mouse assessed as increase in life span at 25 mg/kg, ip qd administered every 3 days for 7 days relative to control. The conditions noted are these: route intraperitoneal. It counts as functional. In a few lines: as §3

Molecules are shown by their SMILES. Values after ≈ are worked out from the molar mass of the structure shown. Active and inactive are the calls of the source. The calls are words filed in the database; no cut-off is given here. A value given as a limit tells only on which side of the number the result lay.

Dihydrofolate reductase (Lactobacillus casei), sequence (P00381 whole entry): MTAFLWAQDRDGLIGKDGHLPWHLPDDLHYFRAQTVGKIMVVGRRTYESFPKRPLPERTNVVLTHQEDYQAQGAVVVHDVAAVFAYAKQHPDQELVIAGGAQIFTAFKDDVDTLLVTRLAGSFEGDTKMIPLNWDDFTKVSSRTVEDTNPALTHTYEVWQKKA

As to `CN(Cc1cnc2nc(N)nc(N)c2n1)c1ccc(C(=O)N[C@@H](CCC(=O)NC2CCCCC2)C(=O)NC2CCCCC2)cc1`, the IC50 is 1 µg/mL (≈ 1.62 µM) in the series with CCRF-CEM and 0.22 µg/mL (≈ 0.357 µM) in series [1]. Besides, the Activity result in the series with Mus musculus is recorded as “Toxic”. Besides, in the series with L1210 [2], the result was inactive.
For `CN(Cc1cnc2nc(N)nc(N)c2n1)c1ccc(C(=O)N[C@@H](CCC(=O)O)C(=O)O)cc1` [METHOTREXATE], the IC50 (in the series with CCRF-CEM; in series [1]) was 0.003 µg/mL (≈ 0.0066 µM) each time. Further, the Drug metabolism entry in the series with Plasma and with Serum [3] was “metabolite_detected” throughout.
In the case of `CN(Cc1cnc2nc(N)nc(N)c2n1)c1ccc(C(=O)N[C@@H](CCC(=O)NCCc2ccccc2)C(=O)NCCc2ccccc2)cc1`, the IC50 in the series with CCRF-CEM was above 10 µg/mL.
With `COc1ccc(CCNC(=O)CC[C@H](NC(=O)c2ccc(N(C)Cc3cnc4nc(N)nc(N)c4n3)cc2)C(=O)NCCc2ccc(OC)c(OC)c2)cc1OC`, the IC50 in the series with CCRF-CEM was above 10 µg/mL.
`CN(Cc1cnc2nc(N)nc(N)c2n1)c1ccc(C(=O)N[C@@H](CCC(=O)N2CCCC2)C(=O)N2CCCC2)cc1`: in the series with Mus musculus, the Activity result was “Toxic”. The outcome with L1210 [2] was inactive.
With `CN(Cc1cnc2nc(N)nc(N)c2n1)c1ccc(C(=O)N[C@@H](CCC(N)=O)C(N)=O)cc1`, the IC50 in the series with CCRF-CEM is above 10 µg/mL.
On to `CCCNC(=O)CC[C@H](NC(=O)c1ccc(N(C)Cc2cnc3nc(N)nc(N)c3n2)cc1)C(=O)NCCC`, for which the Drug metabolism result in the series with Serum [4] was “metabolite_notdetected”. Also, the ILS at 525 mg/kg in the series with L1210 [5] was found to be 18%. In addition, the ILS at 225 mg/kg in the series on L1210 [6] was found to be 27%. Moreover, the IC50 with CCRF-CEM stood at 7 µg/mL (≈ 13 µM). Further, the MST in the series with L1210 [7] was 13 days; in the series on L1210 [9] it was 11 days; with L1210 [11], 14 days; with L1210 [12], 13 days. The molecule also had an ID50 in series [8] of 1.8 ×10⁻⁷ M. Moreover, the ILS at 150 mg/kg in the series on L1210 [10] worked out at 0%. In addition, the ILS at 350 mg/kg in the series with L1210 [13] was 18%.
`Nc1nc(N)c2nc(CNc3ccc(C(=O)N[C@@H](CCC(=O)O)C(=O)O)cc3)cnc2n1` [AMINOPTERIN]: the ILS at 0.18 mg/kg with L1210 [14] was determined as 30%.
As for `CN(Cc1cnc2nc(N)nc(N)c2n1)c1ccc(C(=O)N[C@@H](CCC(=O)[O-])C(=O)[O-])cc1.[Na+].[Na+]` [METHOTREXATE SODIUM], the MST in the series with L1210 [15] was determined as 18 days; in the series with L1210 [16], 15 days. In addition, in the series with L1210 [17], the ILS at 15 mg/kg turned out to be 66%. For the same molecule, the ILS at 25 mg/kg in the series on L1210 [18] was found to be 100%.

The ILS is the gain in survival time of treated over control animals, in per cent.
